# Screening results: PubChem BioAssay, several laboratories
# Wee1 stabilizer = inhibitors of human Wee1 degradation; P30291; HeLa Luc-Wee1K328M stability, luciferase luminescence; 100% = proteasome inhibitor MG132 effect; reporter increase, % at 5 µM; hit rate 1.2% among 220,000; AID 1321;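 active = activation above the mean of all tested compounds plus 3 SD, set per screening run, cut at about 8.8% in these data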;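 also: cells exposed to compound for 20 h before luminescence read; 0% = DMSO alone and 100% = MG132 at 30 µM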
# PKD1 kinase inh = inhibitors of human PKD1 kinase. PKD1 kinase fluorescence polarization assay. inhibition, % (concentration not given with the values). hit rate 0.056% among 200,000. AID 797
# Target sequence (Q15139 whole entry, looked up): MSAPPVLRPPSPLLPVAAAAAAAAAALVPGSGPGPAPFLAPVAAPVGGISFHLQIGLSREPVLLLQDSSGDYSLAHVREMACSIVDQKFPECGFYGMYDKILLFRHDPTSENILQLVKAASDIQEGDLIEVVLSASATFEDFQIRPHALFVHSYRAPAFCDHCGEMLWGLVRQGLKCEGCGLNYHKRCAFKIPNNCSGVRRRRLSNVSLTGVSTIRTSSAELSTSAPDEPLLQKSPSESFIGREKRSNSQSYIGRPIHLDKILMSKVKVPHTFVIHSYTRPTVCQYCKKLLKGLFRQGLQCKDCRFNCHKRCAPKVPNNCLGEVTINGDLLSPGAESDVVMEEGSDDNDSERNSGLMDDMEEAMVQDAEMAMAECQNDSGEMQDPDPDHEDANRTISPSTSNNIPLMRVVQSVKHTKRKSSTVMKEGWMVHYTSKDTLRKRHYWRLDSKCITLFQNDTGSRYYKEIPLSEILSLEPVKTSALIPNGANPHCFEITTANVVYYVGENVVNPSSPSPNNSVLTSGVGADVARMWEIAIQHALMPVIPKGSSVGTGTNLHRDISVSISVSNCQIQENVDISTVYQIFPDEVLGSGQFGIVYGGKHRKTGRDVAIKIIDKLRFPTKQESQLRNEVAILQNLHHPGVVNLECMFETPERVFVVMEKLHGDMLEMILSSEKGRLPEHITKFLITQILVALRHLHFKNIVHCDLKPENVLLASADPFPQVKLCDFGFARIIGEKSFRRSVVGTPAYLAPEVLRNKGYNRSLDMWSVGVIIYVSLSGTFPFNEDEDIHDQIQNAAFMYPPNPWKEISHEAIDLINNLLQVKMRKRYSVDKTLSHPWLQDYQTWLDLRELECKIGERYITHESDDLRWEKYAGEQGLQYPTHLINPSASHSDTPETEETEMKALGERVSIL
# Rad51 HR inh = blocks human Rad51 in homologous recombination | inhibition, % at 10 µM | hit rate 0.085% among 200,000 | AID 1385 | hRad51 DNA strand exchange, fluorescence dequenching;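 active = inhibition above 40% at the single screening dose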;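 also: 0% = DMSO control wells and 100% = blanks with heterologous ssDNA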
#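 Material: human Rad51–ssDNA filaments; Probe or stimulus: labelled 47-mer dsDNA for strand exchange; Doses: single 10 µM dose; Incubation: 37 °C 15-min filament assembly, 30-min compound preincubation, 15-min exchange; Technique: FRET fluorescence dequenching, excitation 485 nm, emission 520 nm; Measure: Fluorescence-based percent inhibition, control- and blank-normalised; Benchmarks: plate control and blank wells.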
# CHOP inh = CHOP inhibition in unfolded protein response. CHO-K1 CHOP-promoter luciferase, tunicamycin-induced, 15-18 h. inhibition, % at 10 µM. hit rate 3.8% among 220,000. AID 2732;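 active = compounds that reduced the stress-induced luciferase reporter signal by more than about 70% of percent inhibition, limit read from the data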;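 also: 0% = tunicamycin plus vehicle and 100% = wells without tunicamycin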
# Lmaj promast = Leishmania major promastigote growth inhibition. Leishmania major promastigotes, resazurin fluorescence viability. inhibition, % at 10 µM. hit rate 9% among 200,000. AID 1063;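 also: promastigotes grown with compound for 44 hours at 28 °C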
# Arbovirus anti = antivirals against arbovirus infection; arbovirus infection cell-based antiviral screen; inhibition, % at 10 µM; hit rate 0.37% among 200,000; AID 1251; in the data active = inhibition above about 30%
# The depositor's hits bear a star; . = no result shown. Rows were chosen to be rich in hits. Some 12% of all compounds tested hit in one or more screens of this group. Rule as the data show it, unless noted: active = inhibition above about 50%; inactive = the rest.
SMILES,Wee1 stabilizer,PKD1 kinase inh,Rad51 HR inh,CHOP inh,Lmaj promast,Arbovirus anti
CCN(CC)C(=O)CN(c1ccc2c(c1)OCO2)S(C)(=O)=O,-3,-2,5,1,-4,10
O=[N+]([O-])c1ccc(CN2CCOCCOCCN(Cc3ccc([N+](=O)[O-])cc3)CCOCC2)cc1,-1,-9,.,13,80*,3
Cc1cccn2c(Nc3ccccc3)c(-c3ccccn3)nc12,6,0,5,-71,36,-9
Cc1cc2c3c(c1C)C1(C(=O)N3C(C)(C)CC2C)C(C#N)=C(N)Oc2cc(O)ccc21 (stereo unspecified),2,5,-1,39,70*,-33
Cn1c(NCc2ccccc2)nc2c1c(=O)n(Cc1ccc(Br)cc1)c(=O)n2C,-3,-1,-2,72*,10,-4
CCN(CC)S(=O)(=O)c1ccc(NC(=O)CSc2nnc(-c3ccc(F)cc3)o2)cc1,-1,-14,-2,94*,6,-5
O=C(Nc1cccnc1)/C(N=Nc1cccnc1)=C(\O)c1ccccc1,0,-9,-6,6,39,24
O=C(NNS(=O)(=O)c1ccc(F)cc1F)c1csc(-c2cccnc2)n1,1,.,-18,12,.,.
Cc1ccc(S(=O)(=O)N2CCOCC2)cc1NC(=O)COC(=O)c1ccc(OCc2c(C)noc2C)cc1,0,6,6,-12,76*,2
COc1ccccc1OCCC(=O)Nc1cccc(S(=O)(=O)N2CCCCC2)c1,-3,-1,-2,8,5,11
CNC(=O)c1ncoc1-c1ccc(Cl)cc1,-3,.,10,11,.,.
O=C(Nc1ccc(N2CCCC2)cc1)c1ccc(Br)o1,6,3,-6,5,15,-3
Cc1nc(-c2ccc(C(=O)Nc3ccc(F)cc3)cc2)cs1,-1,-3,-13,19,-7,-12
O=C(COC(=O)c1ccc(Br)cc1)Nc1ccccc1Br,-2,2,-9,-13,-4,14
Cc1ccc(N2CCN(C(=O)N3CCOCC3)CC2)c(C)c1,-1,6,0,-1,-9,13
COc1ccc(C(=O)C2CCCN(Cc3c[nH]c4ccccc34)C2)c(OC)c1 (stereo unspecified),-2,4,9,8,62*,-15
CC1CCN(C(=O)c2cc3nc(-c4ccccc4)cc(-c4ccccc4)n3n2)CC1,1,-3,2,75*,50,-17
O=C(Cc1c(Cl)cccc1Cl)Nc1cccc(S(=O)(=O)N2CCOCC2)c1,1,-6,6,6,18,-3
O=C(N/N=C/c1ccc([N+](=O)[O-])s1)C(O)c1ccccc1 (stereo unspecified),-2,-11,0,49,100*,-29
Cc1nn2c(-c3cccc(NC(=O)c4ccco4)c3)nnc2c2ccccc12,-1,-8,10,17,101*,-3
N#Cc1nc(-c2ccc(OCc3ccccc3Cl)cc2)oc1NCCCn1ccnc1,1,-6,.,-38,99*,-23
COc1cccc(CN(Cc2cccnc2)S(=O)(=O)c2ccc(-n3cnnn3)c(C)c2)c1,-5,6,6,16,100*,8
O=C(NCCCN1CCOCC1)C(=O)N/N=C/c1ccccc1O,0,.,.,30,.,.
COc1ccc(N=CC2=C(Nc3ccc(OC)cc3)c3c(C)nn(-c4ccccn4)c3CC2)cc1,-3,-3,-4,.,100*,.
Cc1cc(C)c2sc(NNC(=O)c3ccc(S(=O)(=O)N4CCc5ccccc5C4)cc3)nc2c1,0,-3,-2,45,99*,-30
SMILES,Wee1 stabilizer,PKD1 kinase inh,Rad51 HR inh,CHOP inh,Lmaj promast,Arbovirus anti
CCc1nnc(NC(=O)C2Cc3ccccc3CN2S(=O)(=O)c2ccc(C)cc2)s1 (stereo unspecified),-1,1,-5,31,39,-18
Cc1ccccc1-n1c(C)cc(/C=C2/C(=N)N3C(c4ccccc4)=CSC3=NC2=O)c1C,0,-13,-34,15,22,-6
COc1ccccc1N1CCN(CC(=O)Nc2ccc(CN3CCCCC3)cc2)CC1,-1,-14,-6,31,64*,5
CC(C)CC(=O)N1CCC(N2CCN(c3ccccc3)CC2)CC1,1,-5,2,19,90*,7
Cn1c(C(=O)NCCc2c[nH]c3ccccc23)cc2sccc21,0,0,-4,.,14,22
CCCC(=O)Nc1cc(OC)c(OC)cc1C(=O)O,-2,-9,7,19,-4,0
Cc1ccc(C)c(OCc2nnc(NC(=O)c3ccc4c(c3)OCO4)s2)c1,11*,.,26,-8,.,.
CC1CCN(CC(=O)Nc2cccc(C(=O)Nc3cccc(C(F)(F)F)c3)c2)CC1,-2,-7,-2,44,82*,-3
CCCCCCC(=O)N/N=C1\CCCc2ccccc21,0,-4,-4,1,0,3
COc1cccc(Oc2ccc3nnc(C(F)(F)F)n3n2)c1,-1,-2,-13,7,2,2
COc1ccc(-c2csc3[nH]c(=S)n(-c4ccccc4)c(=O)c23)cc1OC,-4,-5,-5,-2,-4,-7
C(=N\Nc1ccccc1)/c1ccc(N2CCOCC2)cc1,-2,-8,-3,-31,3,-39
CCC(C)NC(=O)CCC(=O)Nc1ccc2nc(N3CCOCC3)cc(C)c2c1 (stereo unspecified),0,1,6,-8,2,6
Cc1cc(C)nc(/N=C(\N)Nc2ccccc2-c2ccccc2)n1,-4,0,11,8,96*,-3
CC1(C)CC(CCC(=O)NC(=S)Nc2ccccc2Cl)C(=O)O1 (stereo unspecified),1,-1,5,24,-7,5
COc1ccc(/C=C/C(=O)NCCc2ccc(S(N)(=O)=O)cc2)cc1,1,5,-2,-9,62*,3
CCOC(=O)c1sc2cccc(F)c2c1N,33*,-4,-6,45,-2,5
CC(C)C[C@H](NC(=O)OC(C)(C)C)c1nnc(SCc2cccc(F)c2)o1,3,-9,-6,50,69*,-8
Cc1cc(NC(=O)c2cc3cccc([N+](=O)[O-])c3[nH]2)ccc1F,17*,.,4,-6,.,.
CCCCNC(=O)Oc1cc(CCl)on1,3,3,5,10,2,6
N#C/C(=C\c1ccncc1)c1nc2ccccc2[nH]1,3,-5,-6,-26,59*,-3
Cc1nc(CCNS(=O)(=O)c2cccnc2)cs1,1,.,-5,11,.,.
CCCCNC(=S)Nc1ccc([N+](=O)[O-])cc1,0,-6,.,18,49,-8
CCOC(=O)C1CCN(Cc2cc(C(C)C)c(O)c(C(C)C)c2)CC1,1,2,9,1,58*,15
Cc1ccc(C(=O)OCC(=O)Nc2sccc2C(N)=O)cc1NC(=O)c1ccco1,2,-3,-6,72*,14,-3
N#Cc1cc(Cl)c(N2CCOCC2)cc1C#N,2,-2,-4,15,-3,4
CC(=O)Nc1ccc2nc(C3CC3)n(Cc3ccc(Cl)cc3)c(=O)c2c1,8,-2,-8,-17,84*,0
